# Reference: ChEMBL document CHEMBL1933044
# Activity calls are given as the source filed them. The rule behind the calls is not given here.
# Key:
# [1] = test system: Matrix protein 2 (Influenza A virus), P06821 [withheld]; assay: Inhibition of Influenza A virus (A/Puerto Rico/8/1934(H1N1)) M2 channel S31N mutant expressed in Xenopus oocytes at 100 uM by two-electrode voltage clamp assay; type: cell-based; conditions: Oocyte
# In short: (§1)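 Influenza A/Udorn/72 M2 cDNA, wild type or S31N or V27A mutant made by site-directed mutagenesis, expressed from mRNA microinjected into Xenopus oocytes. Two-electrode voltage clamp recording was done 48–72 h after injection. Compound was applied at pH 5.5 for 2 min once inward current peaked. Residual current was compared with current before application.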
# [2] = test system: Matrix protein 2 (Influenza A virus), P06821 [V27A]; assay: Inhibition of Influenza A virus (A/Puerto Rico/8/1934(H1N1)) M2 channel V27A mutant expressed in Xenopus oocytes at 100 uM by two-electrode voltage clamp assay; type: cell-based; conditions: Oocyte; in short: as §1
Structure (SMILES),inhibition [1],inhibition [2]
CC12CC3CC(NCc4ccccc4)(CC(C1)c1ccccc13)C2,inactive,inactive
CN(C)C12CC3CC(C)(CC(C1)c1ccccc13)C2,inactive,inactive
CC12CC3CC(N)(CC(C1)c1ccccc13)C2,inactive,inactive
